In ChEMBL document CHEMBL2177013, “Synthesis and biological evaluation of tylophorine-derived dibenzoquinolines as orally active agents: exploration of the role of tylophorine e ring on biological activity” (J Med Chem, 2012):
≈ marks a conversion by molar mass, not a printed value. Calls of active or inactive are those of the source. The rule behind the calls is not given here.

Experiments:
[1] = Oral bioavailability in Sprague-Dawley rat at 3 mg/kg by HPLC-MS method; type: ADME, organism-based; details: in vivo
How it was run: (§1)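 Male rats (330−380 g, 9−10 weeks), jugular vein cannula implanted 1 day before, fasted. 3 mg/kg given iv or orally (n = 3) in DMA/PEG400 30/70 v/v. Blood (150 μL) drawn at 0, 2, 5 (iv only), 15, 30 min and 1, 2, 4, 6, 8, 12, 24 h; plasma analysed by HPLC-MS; noncompartmental analysis.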

[2] = AUC (0 to infinity) in Sprague-Dawley rat at 3 mg/kg, po by HPLC-MS method; type: ADME, organism-based; parameters: dose 3 mg/kg, route oral, time infinity; details: plasma
How it was run: (§2)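 Male rats (330−380 g, 9−10 weeks old), jugular vein cannulated 1 day before dosing, fasted; 3 mg/kg iv or oral in DMA/PEG400 (30/70, v/v), n = 3. Blood (150 μL) drawn at 0, 2, 5 (iv only), 15, 30 min and 1, 2, 4, 6, 8, 12, 24 h, kept on ice; plasma analysed by HPLC-MS; noncompartmental analysis.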

[3] = Tmax in Sprague-Dawley rat at 3 mg/kg, po by HPLC-MS method; type: ADME, organism-based; parameters: dose 3 mg/kg, route oral; details: in vivo; how it was run: as §1
[4] = Cmax in Sprague-Dawley rat at 3 mg/kg, po by HPLC-MS method; type: ADME, organism-based; parameters: dose 3 mg/kg, route oral; details: in vivo; how it was run: as §1
[5] = Apparent elimination half life in Sprague-Dawley rat at 3 mg/kg, po by HPLC-MS method; type: ADME, organism-based; parameters: dose 3 mg/kg, route oral; details: in vivo, read-out: betat1/2(app) (converted); how it was run: as §1
[6] = AUC (0 to infinity) in Sprague-Dawley rat at 3 mg/kg, iv by HPLC-MS method; type: ADME, organism-based; parameters: time infinity, dose 3 mg/kg, route intravenous; details: plasma; how it was run: as §2
[7] = Volume of distribution at steady state in Sprague-Dawley rat at 3 mg/kg, iv by HPLC-MS method; type: ADME, organism-based; parameters: dose 3 mg/kg, route intravenous; details: in vivo, read-out: Vdss; how it was run: as §1
[8] = Clearance in Sprague-Dawley rat at 3 mg/kg, iv by HPLC-MS method; type: ADME, organism-based; parameters: dose 3 mg/kg, route intravenous; details: in vivo; how it was run: as §1
[9] = Apparent elimination half life in Sprague-Dawley rat at 3 mg/kg, iv by HPLC-MS method; type: ADME, organism-based; parameters: dose 3 mg/kg, route intravenous; details: in vivo, read-out: betat1/2(app) (converted); how it was run: as §1
[10] = Solubility in DMA; type: physicochemical
[11] = Solubility in DMSO; type: physicochemical
How it was run: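 Compound dissolved in DMSO with sonication; maximal volume before precipitation measured and used to calculate saturation solubility.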

[12] = test system: Transmissible gastroenteritis virus; experiment: Antiviral activity against Transmissible gastroenteritis virus infected in ST cells assessed as reduction in caspase-3 activation pre-treated before virus infection measured 16 hrs post virus infection by Western blotting; type: functional, organism-based
How it was run: (§3)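 ST cells pretreated with compound, then infected with TGEV. Western blot for nucleocapsid (N) protein, caspase 3 (cleavage of procaspase 3) and GAPDH at 16 hpi. Representative of at least three independent experiments.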

[13] = test system: Transmissible gastroenteritis virus; experiment: Antiviral activity against Transmissible gastroenteritis virus infected in ST cells assessed as reduction in N-protein expression pre-treated before virus infection measured 16 hrs post virus infection by Western blotting; type: functional, organism-based; how it was run: as §3
RAW264.7 [14] = experiment: Reduction in LPS/INFgamma-induced COX2 protein expression in mouse RAW264.7 cells incubated for 20 hrs by Western blotting; type: functional, cell-based
How it was run: (§4)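 LPS/IFNγ-stimulated RAW264.7 cells treated with compound for 20 h. iNOS, COX-2 and GAPDH detected by Western blot; representative of at least three independent experiments.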

RAW264.7 [15] = experiment: Reduction in LPS/INFgamma-induced iNOS protein expression in mouse RAW264.7 cells incubated for 20 hrs by Western blotting; type: functional, cell-based; how it was run: as §4
A549 [16] = experiment: Induction of c-Jun protein accumulation in human A549 cells incubated for 24 hrs by Western blotting; type: functional, cell-based
A549 [17] = experiment: Down regulation of cyclin A2 expression in human A549 cells incubated for 24 hrs by Western blotting; type: functional, cell-based
NCI-H460 [18] = experiment: Induction of c-Jun protein accumulation in human NCI-H460 cells incubated for 24 hrs by Western blotting; type: functional, cell-based
NCI-H460 [19] = experiment: Down regulation of cyclin A2 expression in human NCI-H460 cells incubated for 24 hrs by Western blotting; type: functional, cell-based
MCF7 [20] = experiment: Induction of c-Jun protein accumulation in human MCF7 cells incubated for 24 hrs by Western blotting; type: functional, cell-based
MCF7 [21] = experiment: Down regulation of cyclin A2 expression in human MCF7 cells incubated for 24 hrs by Western blotting; type: functional, cell-based
[22] = Cytotoxicity against mouse RAW264.7 cells; type: cell-based
How it was run: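 RAW264.7 cells stimulated with LPS/IFNγ and compound-treated in parallel with the NO assay; CC50 taken as concentration giving 50% inhibition of cell growth. Mean of at least three experiments, each in duplicate.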

RAW264.7 [23] = experiment: Antiinflammatory activity in mouse RAW264.7 cells assessed as inhibition of LPS-induced nitric oxide production incubated for 18 hrs by nitrate/nitrite assay; type: functional, cell-based; details: RAW264.7, 18 h
How it was run: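 RAW264.7 seeded 65000 cells/well, cultured 24 h, then medium replaced with complete medium containing IFNγ (20 ng/mL)/LPS (5 μg/mL) plus compound at various concentrations for 18 h; nitric oxide measured by Nitrate/Nitrite kit. EC50 as mean of at least three experiments, each in duplicate.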

[24] = test system: Transmissible gastroenteritis virus; experiment: Antiviral activity against Transmissible gastroenteritis virus infected in ST cells pre-treated 2 hrs before virus infection measured 6 hrs post virus infection by immunofluorescent assay; type: functional, organism-based; details: Alphacoronavirus 1, ST
How it was run: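 ST cells, with or without 2 h compound pretreatment (10 concentrations), infected with TGEV at MOI 10. Immunofluorescence with anti-spike and anti-nucleocapsid antibodies at 6 hpi. EC50 from dose–response curves, mean of at least three experiments, each in duplicate.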

[25] = Growth inhibition of human HONE1 cells; type: functional
How it was run: (§5)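 Cells seeded per well: NUGC-3 4500, HONE-1 6000, MCF-7 6500, NCI-H460 2500, HepG2 10000, A549 5000; A549 grown in RPMI 1640 with 2 g/L NaHCO₃, 2 mM L-glutamine and 10% FBS. GI₅₀ = concentration giving 50% growth inhibition, mean of at least three experiments each in duplicate. Paclitaxel served as positive control.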

NUGC-3 = experiment: Growth inhibition of human NUGC3 cells; type: functional; how it was run: as §5
NCI-H460 [26] = experiment: Growth inhibition of human NCI-H460 cells; type: functional; how it was run: as §5
MCF7 [27] = experiment: Growth inhibition of human MCF7 cells; type: functional; how it was run: as §5
A549 [28] = experiment: Growth inhibition of human A549 cells; type: functional; how it was run: as §5
HepG2 = experiment: Growth inhibition of human HepG2 cells; type: functional; how it was run: as §5

Row | SMILES | bioavailability [1] [%] | AUC(0-inf) [2] [ng·h/mL] | Tmax [3] [h] | Cmax [4] [ng/mL] | half-life [5] [h] | AUC(0-inf) [6] [ng·h/mL] | Vd [7] [L/kg] | clearance [8] [mL/min/kg] | half-life [9] [h] | Activity [12] | Activity [13] | Activity (RAW264.7 [14]) | Activity (RAW264.7 [15]) | Activity (A549 [16]) | Activity (A549 [17]) | Activity (NCI-H460 [18]) | Activity (NCI-H460 [19]) | Activity (MCF7 [20]) | Activity (MCF7 [21]) | EC50 [24] [µM] | other results
1 | CCCN1CCc2c(c3cc(OC)c(OC)cc3c3cc(OC)c(OC)cc23)C1 | 62.8 | 515 | 4 | 87 | 2.4 | 824 | 9 | 60.8 | 2.7 | Active | Active | Active | Active | Active | Active | Active | Active | Active | Active | 0.83 | solubility [10]: soluble; solubility [11]: 50 mM (≈ 19.8 mg/mL); CC50 [22]: > 4 µM; EC50 (RAW264.7 [23]): 1.38 µM; GI50 [25]: 1.21 µM; GI50 (NUGC-3): 0.47 µM; GI50 (NCI-H460 [26]): 0.45 µM; GI50 (MCF7 [27]): 0.51 µM; GI50 (A549 [28]): 0.73 µM; GI50 (HepG2): 0.77 µM
2 | CCN1CCc2c(c3cc(OC)c(OC)cc3c3cc(OC)ccc23)C1 | 105 | 2470 | 0.3 | 535 | 6.3 | 2320 | 5.1 | 20 | 16 | Active | Active | Active | Active | Active | Active | Active | Active | Active | Active | 0.58 | GI50 [25]: 0.57 µM; GI50 (NUGC-3): 0.32 µM; GI50 (NCI-H460 [26]): 0.3 µM; GI50 (MCF7 [27]): 0.37 µM; GI50 (A549 [28]): 0.4 µM; GI50 (HepG2): 0.66 µM
